28 compounds from ChEMBL document CHEMBL2375266, “Design and synthesis of 2-substituted benzoxazoles as novel PTP1B inhibitors” (Bioorg Med Chem Lett, 2013) can be followed below.

Usually Ki stands for a measure of affinity in units of concentration, obtained from inhibition or displacement.

The target in test [1] is T1, Tyrosine-protein phosphatase non-receptor type 1 (Homo sapiens, UniProt P18031).
T1 sequence (P18031 whole entry): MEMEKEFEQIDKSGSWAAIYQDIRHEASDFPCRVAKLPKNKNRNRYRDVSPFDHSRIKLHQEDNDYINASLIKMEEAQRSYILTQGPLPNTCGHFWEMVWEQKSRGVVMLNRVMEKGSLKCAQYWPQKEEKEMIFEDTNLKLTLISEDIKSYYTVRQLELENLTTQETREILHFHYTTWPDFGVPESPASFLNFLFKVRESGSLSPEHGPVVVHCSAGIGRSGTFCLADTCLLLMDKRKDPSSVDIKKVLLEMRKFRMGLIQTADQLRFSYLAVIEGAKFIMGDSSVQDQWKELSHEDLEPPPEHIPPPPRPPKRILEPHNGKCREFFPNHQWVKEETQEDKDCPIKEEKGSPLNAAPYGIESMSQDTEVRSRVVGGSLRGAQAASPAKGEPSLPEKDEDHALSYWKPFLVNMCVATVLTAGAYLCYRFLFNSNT
The test can be described thus: Inhibition of PTP1B (unknown origin)-mediated pNPP hydrolysis to 4-nitrophenol after 60 mins by spectrophotometric analysis. In short, it runs like this:
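Colorimetric pNPP assay at room temperature in 25 mM Tris pH 7.5, 75 mM NaCl, 1 mM DTT, 0.1% BSA. Compound dilution series was added, and the reaction was started with 5 nM PTP1B. After 60 min it was stopped with NaOH. 4-Nitrophenol was read at 405 nm, with corrections for substrate and compound absorbance.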

In test [2] the target is T2, Tyrosine-protein phosphatase non-receptor type 2 (Homo sapiens, UniProt P17706).
T2 sequence (P17706 whole entry): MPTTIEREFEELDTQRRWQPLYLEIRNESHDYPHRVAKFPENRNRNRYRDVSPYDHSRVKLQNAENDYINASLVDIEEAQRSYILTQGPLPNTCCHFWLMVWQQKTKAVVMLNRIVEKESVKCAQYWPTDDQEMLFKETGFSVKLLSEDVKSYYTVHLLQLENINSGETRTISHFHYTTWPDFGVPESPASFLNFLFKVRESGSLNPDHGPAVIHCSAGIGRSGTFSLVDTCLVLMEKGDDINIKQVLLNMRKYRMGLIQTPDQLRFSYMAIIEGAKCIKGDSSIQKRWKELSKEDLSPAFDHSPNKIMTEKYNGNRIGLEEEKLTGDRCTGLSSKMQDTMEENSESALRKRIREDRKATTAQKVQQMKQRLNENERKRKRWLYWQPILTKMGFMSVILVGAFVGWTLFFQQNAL
The experiment in a line: Inhibition of TCPTP (unknown origin).

Test [3] addresses T1, Tyrosine-protein phosphatase non-receptor type 1. The test can be described thus: Inhibition of PTP1B (unknown origin).

SMILES strings stand for the structures.

Consider `O=C(O)c1ccc(CC(c2nc3ccccc3[nH]2)S(=O)(=O)Nc2ccc(F)cc2)cc1` (stereo not given), for which, in test [1], the inhibition constant (Ki) is more than 500 µM.
Take `CCCCNS(=O)(=O)C(Cc1ccc(NC(=O)C(=O)O)cc1)c1nc2ccccc2o1` (stereo not given): the inhibition constant (Ki) is 33.4 µM in test [2] and 82.4 µM in test [1].
As to `O=C(O)COc1ccc(CC(c2nc3ccccc3[nH]2)S(=O)(=O)Nc2ccc(F)cc2)cc1O` (stereo not given), in test [1], the affinity, expressed as Ki, was 162 µM.
In the case of `CC(C)(C)c1ccc(CN(Cc2ccc(C(C)(C)C)cc2)S(=O)(=O)C(Cc2ccc(NC(=O)C(=O)O)cc2)c2nc3ccccc3o2)cc1` (stereo not given), the results for the inhibitory constant (Ki) in test [2] and in test [1] were 6.4 µM and 14.9 µM, respectively.
The like results for `CC(C)Oc1ccc(NS(=O)(=O)C(Cc2ccc(NC(=O)C(=O)O)cc2)c2nc3ccccc3o2)cc1` (stereo not given) were, in that order, 101 µM and 92 µM.
As for `O=C(O)C(=O)Nc1ccc(CC(c2nc3ccccc3o2)S(=O)(=O)NC(=O)c2ccc(Cl)cc2)cc1` (stereo not given), the Ki in test [2] was found to be 13.1 µM; in test [1], 82.4 µM.
In test [1], `O=C(O)C(=O)Nc1ccc(CC(c2nc3ccccc3o2)S(=O)(=O)N(Cc2ccccc2C(F)(F)F)Cc2ccccc2C(F)(F)F)cc1` (stereo not given) displayed an inhibitory constant (Ki) of 6.8 µM.
For the compound `Cc1ccc(NS(=O)(=O)C(Cc2ccc(NC(=O)C(=O)O)cc2)c2nc3ccccc3o2)cc1` (stereo not given), the inhibition constant Ki in test [2] worked out at 9.2 µM; in test [1], 62 µM.
On to `CC(=O)NS(=O)(=O)C(Cc1ccc(NC(=O)C(=O)O)cc1)c1nc2ccccc2o1` (stereo not given), for which the Ki in test [2] stood at 86.5 µM; in test [1], 63 µM.
Take `O=C(O)C(=O)Nc1ccc(C[C@H](c2nc3ccccc3o2)S(=O)(=O)N(Cc2ccc(Cl)cc2)Cc2ccc(Cl)cc2)cc1`: the inhibitory constant (Ki) in test [2] is 3.7 µM; in test [1] it was 6.7 µM.
As for `COc1ccc(NS(=O)(=O)C(Cc2ccc(NC(=O)C(=O)O)cc2)c2nc3ccccc3o2)cc1` (stereo not given), the Ki in test [2] turned out to be 134 µM; in test [1], 68.8 µM.
The like results for `O=C(O)C(=O)Nc1ccc(CC(c2nc3ccccc3o2)S(=O)(=O)Nc2ccc(C(F)(F)F)cc2)cc1` (stereo not given) were, in that order, 8 µM and 23.6 µM.
In test [1], `O=S(=O)(Nc1ccc(F)cc1)C(Cc1ccc(O)c(O)c1)c1nc2ccccc2[nH]1` (stereo not given) had an inhibition constant (Ki) of 211 µM.
Turning to `CC(C)(C)NS(=O)(=O)C(Cc1ccc(NC(=O)C(=O)O)cc1)c1nc2ccccc2o1` (stereo not given), the results for the inhibitory constant (Ki) in test [2] and in test [1] were 135 µM and 228 µM, respectively.
In test [1], `CN(c1ccc(F)cc1)S(=O)(=O)C(Cc1ccc(NC(=O)C(=O)O)cc1)c1nc2ccccc2[nH]1` (stereo not given) came in with a Ki of 125 µM.
In test [3], `CCc1cc(CN(C(C)=O)C(=O)NCCCCOc2cccc(O)c2C(=O)OC)ccc1N(C(=O)C(=O)O)c1ccccc1C(=O)O` came in with an inhibitory constant (Ki) of 18 nM.
Regarding `O=C(O)CN(CC(=O)O)S(=O)(=O)C(Cc1ccc(NC(=O)C(=O)O)cc1)c1nc2ccccc2o1` (stereo not given), the inhibitory constant (Ki) was determined as 22 µM in test [2] and 235 µM in test [1].
`O=C(O)C(=O)Nc1ccc(CC(c2nc3ccccc3o2)S(=O)(=O)N(Cc2cccc(C(F)(F)F)c2)Cc2cccc(C(F)(F)F)c2)cc1` (stereo not given): the Ki in test [2] was determined as 21 µM; in test [1] it was 35 µM.
For `NS(=O)(=O)C(Cc1ccc(NC(=O)C(=O)O)cc1)c1nc2ccccc2o1` (stereo not given), the inhibition constant (Ki) in test [2] came to 137 µM; in test [1], 331 µM.
`O=C(O)C(=O)Nc1ccc(CC(c2nc3ccccc3o2)S(=O)(=O)NC(=O)c2ccccc2)cc1` (stereo not given): the inhibitory constant (Ki) turned out to be 256 µM in test [2] and 125 µM in test [1].
The like results for `O=C(O)C(=O)Nc1ccc(CC(c2nc3ccccc3o2)S(=O)(=O)N(Cc2ccc(OC(F)(F)F)cc2)Cc2ccc(OC(F)(F)F)cc2)cc1` (stereo not given) were, in that order, 17.2 µM and 16.8 µM.
In test [1], `O=C(O)C(=O)Nc1ccc(C[C@H](c2nc3ccccc3o2)S(=O)(=O)Nc2ccc(F)cc2)cc1` registered a Ki of 35 µM.
In turn, `O=C(O)C(=O)Nc1ccc(CC(c2nc3ccccc3[nH]2)S(=O)(=O)Nc2ccc(F)cc2)cc1` (stereo not given) returned an inhibition constant (Ki) in test [1] of 67.5 µM.
On to `COc1ccc(CN(Cc2ccc(OC)cc2)S(=O)(=O)C(Cc2ccc(NC(=O)C(=O)O)cc2)c2nc3ccccc3o2)cc1` (stereo not given), for which the Ki in test [2] came out at 18.9 µM; in test [1], 14 µM.
Turning to `O=C(O)COc1ccc(CC(c2nc3ccccc3o2)S(=O)(=O)Nc2ccc(F)cc2)cc1O` (stereo not given), the inhibition constant (Ki) in test [1] is 66.5 µM.
In the case of `O=C(O)C(=O)Nc1ccc(CC(c2nc3ccccc3o2)S(=O)(=O)N(Cc2ccc(F)cc2)Cc2ccc(F)cc2)cc1` (stereo not given), in test [1], the affinity, expressed as Ki, was 10 µM.
On to `O=C(O)C(=O)Nc1ccc(CC(c2nc3ccccc3o2)S(=O)(=O)N(Cc2ccc(C(F)(F)F)cc2)Cc2ccc(C(F)(F)F)cc2)cc1` (stereo not given), for which the Ki in test [2] came out at 12.5 µM; in test [1], 7.7 µM.
Turning to `O=C(O)C(=O)Nc1ccc(CC(c2nc3ccccc3o2)S(=O)(=O)NCCc2ccc(Cl)cc2)cc1` (stereo not given), the affinity in test [1] corresponds to a Ki of 41 µM.
